Test results from ChEMBL document CHEMBL3856258, “Phosphonate-based irreversible inhibitors of human γ-glutamyl transpeptidase (GGT). GGsTop is a non-toxic and highly selective inhibitor with critical electrostatic interaction with an active-site residue Lys562 for enhanced inhibitory activity” (Bioorg Med Chem, 2016).
Calls of active or inactive are those of the source. The calls are words filed in the database; no cut-off is given here.

Assays:
Homo sapiens = organism: Homo sapiens; experiment: Irreversible inhibition of human GGT using gamma-Glu-AMC as substrate assessed as association rate constant by […] analysis
In short: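 The enzyme source was a commercial human GGT preparation carrying bovine serum albumin as stabilizer (GGT <1% of protein). Hydrolytic activity was followed with γ-Glu-AMC as substrate. Irreversible inactivation was expressed as kon, the second-order rate constant for the inhibitor–enzyme reaction.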

Escherichia coli K-12 = experiment: Irreversible inhibition of Escherichia coli K-12 SH642 GGT using gamma-Glu-AMC as substrate assessed as association rate constant by […] analysis
In short: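 GGT was purified from the periplasmic fraction of recombinant E. coli K-12 SH642. Hydrolytic activity was followed with γ-Glu-AMC as substrate. Irreversible inactivation was expressed as kon, the second-order rate constant for the inhibitor–enzyme reaction.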

Salmonella typhimurium [1] = experiment: Genotoxicity in Salmonella typhimurium TA1537 assessed as number of revertant colonies per plate at 80 ug/plate after 20 mins in absence of S9 fraction by Ames test (reference value: 9); assay type: toxicity, organism-based; settings: salmonella enterica subsp. enterica serovar typhimurium
[2] = Hydrolytic stability of the compound in D2O assessed as formation of monomethyl phosphonate and phenol at 23 degC up to 28 days by 31P NMR spectroscopy; assay type: physicochemical; settings: 672 h
Salmonella typhimurium [3] = experiment: Genotoxicity in Salmonella typhimurium TA1537 assessed as number of revertant colonies per plate at 2 ug/plate after 20 mins in presence of S9 fraction by Ames test (reference value: 15); assay type: toxicity, organism-based; settings: salmonella enterica subsp. enterica serovar typhimurium
Salmonella typhimurium [4] = experiment: Genotoxicity in Salmonella typhimurium TA1535 assessed as number of revertant colonies per plate at 2 ug/plate after 20 mins in presence of S9 fraction by Ames test (reference value: 13); assay type: toxicity, organism-based; settings: salmonella enterica subsp. enterica serovar typhimurium
Salmonella typhimurium [5] = experiment: Genotoxicity in Salmonella typhimurium TA98 assessed as number of revertant colonies per plate at 0.5 ug/plate after 20 mins in presence of S9 fraction by Ames test (reference value: 26); assay type: toxicity, organism-based; settings: salmonella enterica subsp. enterica serovar typhimurium
Escherichia coli [6] = experiment: Genotoxicity in Escherichia coli WP2uvrA assessed as number of revertant colonies per plate at 10 ug/plate after 20 mins in presence of S9 fraction by Ames test (reference value: 26); assay type: toxicity; settings: s9, 20 min
Salmonella typhimurium [7] = experiment: Genotoxicity in Salmonella typhimurium TA100 assessed as number of revertant colonies per plate at 1 ug/plate after 20 mins in presence of S9 fraction by Ames test (reference value: 142); assay type: toxicity, organism-based; settings: salmonella enterica subsp. enterica serovar typhimurium
Escherichia coli [8] = experiment: Inhibition of glutaminase activity of Escherichia coli asparagine synthetase B at 0.1 mM using L-glutamine as substrate after 30 to 120 mins in presence of L-glutamate dehydrogenase and NAD+
In short: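 Enzyme (60 µg) preincubated at 30 °C with inhibitor in 100 mM Tris-HCl pH 7.5, 8 mM MgCl2, 100 mM NaCl, 0.5 mM DTT. Aliquots taken at 30 and 120 min. Glutaminase reaction: 100 mM EPPS pH 8, 20 mM L-Gln, 37 °C for 10 min, then TCA quench. Glutamate read as NADH via glutamate dehydrogenase in glycine–hydrazine pH 9 with ADP and NAD+.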

[9] = Cytotoxicity against CHL cells assessed as structural aberrations at 0.05 ug/ml preincubated for 6 hrs followed by 18 hrs incubation in fresh medium in absence of S9 fraction by Giemsa-staining-based microscopic analysis; assay type: toxicity, cell-based, Cricetulus griseus; settings: chinese hamster
[10] = Cytotoxicity against CHL cells assessed as number of cells with numerical aberrations at 0.05 ug/ml preincubated for 6 hrs followed by 18 hrs incubation in fresh medium in absence of S9 fraction by Giemsa-staining-based microscopic analysis relative to control; assay type: toxicity, cell-based, Cricetulus griseus; settings: chinese hamster
[11] = Cytotoxicity against CHL cells assessed as structural aberrations at 0.05 ug/ml after 24 hrs by Giemsa-staining-based microscopic analysis; assay type: toxicity, cell-based, Cricetulus griseus; settings: chinese hamster
[12] = Cytotoxicity against CHL cells assessed as number of cells with numerical aberrations at 0.05 ug/ml after 24 hrs by Giemsa staining-based microscopic analysis relative to control; assay type: toxicity, cell-based, Cricetulus griseus; settings: chinese hamster
[13] = Cytotoxicity against CHL cells assessed as chromatid gap at 0.05 ug/ml after 24 hrs by Giemsa-staining-based microscopic analysis; assay type: toxicity, cell-based, Cricetulus griseus; settings: chinese hamster
[14] = Cytotoxicity against CHL cells assessed as chromatid gap at 0.05 ug/ml preincubated for 6 hrs followed by 18 hrs incubation in fresh medium in absence of S9 fraction by Giemsa-staining-based microscopic analysis; assay type: toxicity, cell-based, Cricetulus griseus; settings: chinese hamster
[15] = Hydrolytic stability of the compound in D2O assessed as formation of monomethyl phosphonate and phenol at 23 degC after 28 days by 31P NMR spectroscopy; assay type: physicochemical; settings: 672 h
[16] = Cytotoxicity against CHL cells assessed as structural aberrations at 20 ug/ml preincubated for 6 hrs followed by 18 hrs incubation in fresh medium in presence of S9 fraction by Giemsa-staining-based microscopic analysis; assay type: toxicity, cell-based, Cricetulus griseus; settings: chinese hamster
[17] = Cytotoxicity against CHL cells assessed as chromatid gap at 20 ug/ml preincubated for 6 hrs followed by 18 hrs incubation in fresh medium in presence of S9 fraction by Giemsa-staining-based microscopic analysis; assay type: toxicity, cell-based, Cricetulus griseus; settings: chinese hamster
[18] = Cytotoxicity against CHL cells assessed as number of cells with numerical aberrations at 20 ug/ml preincubated for 6 hrs followed by 18 hrs incubation in fresh medium in presence of S9 fraction by Giemsa staining-based microscopic analysis relative to control; assay type: toxicity, cell-based, Cricetulus griseus; settings: chinese hamster
Salmonella typhimurium [19] = experiment: Genotoxicity in Salmonella typhimurium TA98 assessed as number of revertant colonies per plate at 1 ug/plate after 20 mins in absence of S9 fraction by Ames test (reference value: 21); assay type: toxicity, organism-based; settings: salmonella enterica subsp. enterica serovar typhimurium

| SMILES | K (Homo sapiens) [M⁻¹ s⁻¹] | K (Escherichia coli K-12) [M⁻¹ s⁻¹] | also measured |
| --- | --- | --- | --- |
| CCOC(=O)Cc1cccc(OP(=O)(CCC(N)C(=O)O)OC)c1 (mixture of isomers) | 1.2 | 120 |  |
| Nc1c2ccccc2nc2ccccc12 [AMINACRINE] |  |  | Activity (Salmonella typhimurium [1]): 320 |
| COP(=O)(CCC(N)C(=O)O)Oc1ccc(CC(=O)O)cc1 (stereo not drawn) | 0.33 | 210 | Stability [2]: Stable |
| COP(=O)(CCC(N)C(=O)O)Oc1cccc(CC(N)=O)c1 (mixture of isomers) | 1.9 | 400 |  |
| COP(=O)(CCC(N)C(=O)O)Oc1ccccc1 (stereo not drawn) | 0.4 | 120 |  |
| COP(=O)(CCC(N)C(=O)O)Oc1cccc(C(=O)O)c1 (mixture of isomers) | 1.6 | 450 |  |
| Nc1ccc2cc3ccccc3cc2c1 [2-AMINOANTHRACENE] |  |  | Activity (Salmonella typhimurium [3]): 154; Activity (Salmonella typhimurium [4]): 299; Activity (Salmonella typhimurium [5]): 421; Activity (Escherichia coli [6]): 495; Activity (Salmonella typhimurium [7]): 694 |
| N[C@H](C(=O)O)[C@@H]1CC(Cl)=NO1 |  |  | inhibition (Escherichia coli [8]): Active |
| CO[C@@]12[C@H](COC(N)=O)C3=C(C(=O)C(C)=C(N)C3=O)N1C[C@@H]1N[C@@H]12 [MITOMYCIN] |  |  | Activity [9]: 40%; Activity [10]: 2%; Activity [11]: 40%; Activity [12]: 0%; Activity [13]: 0%; Activity [14]: 3% |
| COP(=O)(CCC(N)C(=O)O)Oc1cccc([N+](=O)[O-])c1 (mixture of isomers) | 49 | 5100 | Stability [15]: Unstable |
| NC(CCP(=O)(Oc1ccccc1)Oc1ccccc1)C(=O)O (racemic) | 0.41 | 27.8 |  |
| c1ccc2c(c1)cc1ccc3cccc4ccc2c1c34 [BENZO[DEF]CHRYSENE] |  |  | Activity [16]: 46%; Activity [17]: 6%; Activity [18]: 1% |
| NC(CCP(=O)(Oc1ccccc1)Oc1cccc(CC(=O)O)c1)C(=O)O (mixture of isomers) | 40 |  |  |
| COP(=O)(CCC(N)C(=O)O)Oc1ccc(C(=O)O)cc1 (mixture of isomers) | 5.2 | 3200 |  |
| O=[N+]([O-])c1ccc2c(c1)Cc1ccccc1-2 [2-NITROFLUORENE] |  |  | Activity (Salmonella typhimurium [19]): 442 |
| COP(=O)(CCC(N)C(=O)O)Oc1cccc(CCC(=O)O)c1 (mixture of isomers) | 7.7 | 71 |  |
